Here are results for two compounds from ChEMBL document CHEMBL4261487, “Small structural changes of the imidazopyridine diacylglycerol acyltransferase 2 (DGAT2) inhibitors produce an improved safety profile” (Medchemcomm, 2017).

In data set [1] the test system is Canis familiaris. As to the kind of experiment: Unbound AUC in beagle dog at 10 mg/kg, po qd administered for 1 month. Particulars: in vivo. Format: ADME, organism-based, Canis lupus familiaris. The essentials: (§1)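 Beagle dogs were dosed orally once daily in a 14-day exploratory study or 1-month toxicity studies. Steady-state systemic exposure over the 24 h dosing interval is reported as the mean of male and female values combined.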

In data set [2] the test system is Canis familiaris. As to the kind of experiment: Unbound Cmax in beagle dog at 10 mg/kg, po qd administered for 1 month. In kind it is ADME, organism-based, Canis lupus familiaris. Particulars: in vivo. The essentials: as §1
The nature of data set [3]: Half life in beagle dog at 5 mg/kg, po. In kind it is ADME, organism-based, Canis lupus familiaris. Particulars: in vivo.
Data set [4] concerns Canis familiaris. In words: Unbound Cmax in telemetered beagle dog at 25 mg/kg administered via oral gavage measured over 24 hrs. In kind it is ADME, organism-based, Canis lupus familiaris. Particulars: in vivo. The essentials: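 Telemetered Beagle dogs given oral doses, with blood pressure and heart rate monitored after dosing alongside plasma exposure.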
Data set [5] relates to Canis familiaris. In words: In vivo inhibition of DGAT2 in beagle dog assessed as coverage of in vitro IC50 for dog DGAT2 at 10 mg/kg, po qd administered for 1 month. Format: functional, Canis lupus familiaris. The arrangement: scale not given: the % may be the effect or the level left. The essentials: (§2)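 Beagle dogs, once-daily oral dosing for 14 days or 1 month; systemic exposure with sexes combined; coverage is the average % above dog DGAT2 IC50 at steady state over the 24 h dosing interval.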

The test system of data set [6] is Canis familiaris. In words: Unbound Cmax in beagle dog at 30 mg/kg, po qd administered for 1 month. In kind it is ADME, organism-based, Canis lupus familiaris. Particulars: in vivo. The gist of the method:
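One-month dog toxicity study with once-daily oral dosing. Toxicity groups were 2/sex/dose, and unbound peak exposure was taken from toxicokinetic sampling.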

Data set [7] deals with UGT. As to the kind of experiment: Drug metabolism in human liver microsomes assessed as UGT-mediated glucuronidation by measuring clearance rate. In kind it is ADME. Particulars: liver microsomes, read-out: CLH. In general terms: Microsomes from liver hold many membrane-bound enzymes, among them those of drug oxidation.
Data set [8] can be described thus: Ratio of Cmax in beagle dog at 30 mg/kg, po qd administered for 1 month to IC50 for in vitro inhibition of dog DGAT2. Format: organism-based, Canis lupus familiaris. Particulars: in vivo. The essentials: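 One-month toxicity study in Beagle dogs with N = 2/sex/dose. Plasma exposure at each dose level was referenced to the dog DGAT2 enzymatic IC50, reported as the geometric mean of at least three replicates.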

Data set [9] in a line: Fraction unbound in rat plasma. Format: ADME, cell-free.
Data set [10] is described as follows: Thermodynamic solubility of the compound at pH 6.5. In kind it is physicochemical. Particulars: buffer, read-out: Therm_solubility.
The target in data set [11] is T1, Diacylglycerol O-acyltransferase 2 (Canis lupus familiaris, UniProt A0A8I3NDW2).
T1 sequence (A0A8I3NDW2 whole entry): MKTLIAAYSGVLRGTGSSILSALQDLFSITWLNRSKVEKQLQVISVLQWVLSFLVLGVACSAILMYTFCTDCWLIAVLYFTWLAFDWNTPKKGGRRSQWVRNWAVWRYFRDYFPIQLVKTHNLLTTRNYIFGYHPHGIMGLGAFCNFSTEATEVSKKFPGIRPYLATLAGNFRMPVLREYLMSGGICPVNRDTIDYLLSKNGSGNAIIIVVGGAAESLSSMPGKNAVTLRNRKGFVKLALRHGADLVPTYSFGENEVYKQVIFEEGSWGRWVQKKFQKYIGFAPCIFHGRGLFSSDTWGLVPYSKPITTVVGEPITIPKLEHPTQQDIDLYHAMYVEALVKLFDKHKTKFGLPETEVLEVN
As to the kind of experiment: Inhibition of dog DGAT2.

Data set [12] deals with CYP3A4 (Homo sapiens, UniProt P08684). In words: Drug metabolism in human liver microsomes assessed as CYP3A4-mediated oxidative metabolism by measuring clearance rate. Format: ADME. Particulars: liver microsomes, read-out: CLH.
Sequence of CYP3A4 (P08684 whole entry): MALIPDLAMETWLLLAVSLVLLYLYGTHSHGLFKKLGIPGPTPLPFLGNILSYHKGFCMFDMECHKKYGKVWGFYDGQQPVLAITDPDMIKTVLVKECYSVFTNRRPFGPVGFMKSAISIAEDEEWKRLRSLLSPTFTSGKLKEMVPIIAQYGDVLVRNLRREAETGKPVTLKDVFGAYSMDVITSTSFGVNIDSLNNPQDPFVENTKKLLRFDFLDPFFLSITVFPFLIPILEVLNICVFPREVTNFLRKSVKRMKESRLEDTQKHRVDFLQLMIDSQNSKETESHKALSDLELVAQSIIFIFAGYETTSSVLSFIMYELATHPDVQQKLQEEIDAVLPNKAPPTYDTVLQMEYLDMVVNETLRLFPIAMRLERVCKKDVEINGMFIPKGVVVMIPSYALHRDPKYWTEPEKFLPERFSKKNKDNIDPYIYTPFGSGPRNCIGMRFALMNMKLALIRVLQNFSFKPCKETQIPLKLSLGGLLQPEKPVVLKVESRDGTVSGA
Data set [13] deals with Canis familiaris. In words: Toxicity in telemetered beagle dog assessed as foamy white salivation at 75 mg/kg administered via oral gavage measured within 4 hrs of dosing. Particulars: in vivo. In kind it is organism-based, Canis lupus familiaris.
In data set [14] the test system is Rattus norvegicus. In words: In vivo inhibition of DGAT2 in Wistar Han IGS rat assessed as coverage of in vitro IC50 for rat DGAT2 at 100 mg/kg, po qd administered for 14 days. Format: functional. On the set-up: scale not given: the % may be the effect or the level left. The essentials: (§3)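 Wistar Han rats, once-daily oral dosing for 14 days (exploratory, 5/sex/dose) or 1 month (10/sex/dose); toxicokinetics in 3–4/sex/dose with sexes combined; coverage is the average % above rat DGAT2 IC50 at steady state over the 24 h dosing interval.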

The test system of data set [15] is Canis familiaris. As to the kind of experiment: Unbound AUC in beagle dog at 2 mg/kg, po qd administered for 1 month. In kind it is ADME, organism-based, Canis lupus familiaris. Particulars: in vivo. The gist of the method: as §1
The test system of data set [16] is Rattus norvegicus. In words: Unbound AUC in Wistar Han IGS rat at 10 mg/kg, po qd administered for 14 days. In kind it is ADME, organism-based. Particulars: in vivo, 336 h. The gist of the method:
(§4)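 Wistar Han rats were dosed orally once daily for 14 days (exploratory, 5/sex/dose) or 1 month (toxicity, 10/sex/dose). Toxicokinetic satellite animals (3–4/sex/dose) were used, and steady-state systemic exposure is given as the mean of male and female values combined.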

The test system of data set [17] is Canis familiaris. As to the kind of experiment: Toxicity in telemetered beagle dog assessed as increase in systolic blood pressure at 20 mg/kg, iv administered as single bolus dose over 2 mins. In kind it is organism-based, Canis lupus familiaris. Particulars: in vivo.
For data set [18], the system named is Canis familiaris. As to the kind of experiment: Toxicity in po dosed telemetered beagle dog assessed as increase in heart rate measured over 24 hrs. Format: organism-based, Canis lupus familiaris. Particulars: in vivo.
Data set [19] concerns Canis familiaris. In words: Toxicity in beagle dog assessed as decrease in food consumption at 150 mg/kg, po qd administered for 10 days. Format: organism-based, Canis lupus familiaris. Particulars: in vivo, 240 h.
Data set [20] deals with Rattus norvegicus. In words: In vivo inhibition of DGAT2 in Wistar Han IGS rat assessed as coverage of in vitro IC50 for rat DGAT2 at 300 mg/kg, po qd administered for 1 month. In kind it is functional. On the set-up: scale not given: the % may be the effect or the level left. The gist of the method: as §3
For data set [21], the system named is Canis familiaris. As to the kind of experiment: In vivo inhibition of DGAT2 in beagle dog assessed as coverage of in vitro IC50 for dog DGAT2 at 50 mg/kg, po qd administered for 1 month. On the set-up: scale not given: the % may be the effect or the level left. In kind it is functional, Canis lupus familiaris. The essentials: as §2
Data set [22] has as its system Rattus norvegicus. In words: Unbound Cmax in Wistar Han IGS rat at 500 mg/kg, po qd administered for 14 days. Format: ADME, organism-based. Particulars: in vivo, 336 h. The gist of the method:
as §4

Data set [23] has as its system Canis familiaris. In words: Toxicity in telemetered beagle dog assessed as increase in heart rate at 25 mg/kg administered via oral gavage measured over 24 hrs. Format: organism-based, Canis lupus familiaris. Particulars: in vivo.
Data set [24] relates to Canis familiaris. In words: Toxicity in beagle dog assessed as decrease in food consumption at 100 mg/kg, po qd administered starting on day 11 post 150 mg/kg dosing period and continuing for 20 days. In kind it is organism-based, Canis lupus familiaris. Particulars: in vivo, 480 h.
Data set [25] deals with Canis familiaris. As to the kind of experiment: Toxicity in telemetered beagle dog assessed as increase in heart rate at 20 mg/kg, iv administered as single bolus dose over 2 mins. In kind it is organism-based, Canis lupus familiaris. Particulars: in vivo.
Data set [26] has as its system Canis familiaris. As to the kind of experiment: Toxicity in telemetered beagle dog assessed as increase in heart rate at 10 mg/kg administered via oral gavage measured over 24 hrs. Format: organism-based, Canis lupus familiaris. Particulars: in vivo.
Data set [27] relates to Canis familiaris. As to the kind of experiment: Unbound Cmax in beagle dog […] at 75 mg/kg, po qd administered for 14 days. In kind it is ADME, organism-based, Canis lupus familiaris. Particulars: in vivo, 336 h. The essentials: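 Exploratory 14-day dog toxicity study with daily oral dosing. Toxicokinetic exposure is reported as the mean with male and female systemic values combined.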

In data set [28] the test system is Rattus norvegicus. In words: Unbound Cmax in Wistar Han IGS rat at 10 mg/kg, po qd administered for 14 days. Format: ADME, organism-based. Particulars: in vivo, 336 h. The essentials: as §4
The nature of data set [29]: Toxicity in po dosed beagle dog administered as qd for 14 days. Format: organism-based, Canis lupus familiaris. Particulars: in vivo.
Data set [30] concerns Rattus norvegicus. In words: Toxicity in Wistar Han IGS rat assessed as gastric smooth muscle degeneration at 500 mg/kg, po qd administered for 14 days. In kind it is organism-based. Particulars: in vivo, 336 h. The gist of the method: (§5)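 Wistar Han rats, daily oral dosing for 14 days (5/sex/dose) or 1 month (10/sex/dose); microscopic findings reported as incidence by sex, plus organ weights.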

The subject of data set [31] is Canis familiaris. As to the kind of experiment: Toxicity in telemetered beagle dog assessed as increase in diastolic pressure at 25 mg/kg administered via oral gavage measured over 24 hrs. In kind it is organism-based, Canis lupus familiaris. Particulars: in vivo.
Data set [32] relates to Rattus norvegicus. In words: In vivo inhibition of DGAT2 in Wistar Han IGS rat assessed as coverage of in vitro IC50 for rat DGAT2 at 30 mg/kg, po qd administered for 1 month. In kind it is functional. The arrangement: scale not given: the % may be the effect or the level left. The gist of the method: as §3
The subject of data set [33] is Rattus norvegicus. In words: Toxicity in Wistar Han IGS rat at 30 mg/kg, po qd administered for 1 month. Particulars: in vivo. In kind it is organism-based. The gist of the method: as §5

≈ marks a conversion by molar mass, not a printed value.

The term half-life denotes the time in which the quantity being followed falls by half. As a reminder, the fraction unbound is the share of the substance not bound to proteins or other matrix. As a reminder, the IC50 is the concentration that inhibits the measured activity by half. With `C[C@@H](c1nc2ccc(N3CCC[C@@H](C(=O)N4CCCC4)C3)nc2[nH]1)n1cc(Cl)cn1`, the fAUC in data set [1] was 2680 ng·h/mL. Besides, the fCmax in [2] is 1270 nM; in data set [4] it was 2.14 µM; in data set [6], 3.76 µM. In addition, the half-life in [3] was 3 h. Besides, the Activity in data set [5] was 86%. The microsomal CLint in [7] turned out to be 10.8 µL/min/mg; in data set [12], 27.5 µL/min/mg. In addition, the Ratio in [8] is listed as 92. This compound registered a fraction unbound in data set [9] of 0.14. Moreover, the solubility thermodynamic in data set [10] was found to be 285 µg/mL (≈ 666 µM). Moreover, the half-inhibitory concentration (IC50) in data set [11] was 41 nM.

Regarding `CS(=O)(=O)O.O=C([C@@H]1CCCN(c2ccc3nc(C4(n5cc(Cl)cn5)CC4)[nH]c3n2)C1)N1CCCC1`, the fAUC in [1] was determined as 5280 ng·h/mL; in data set [15], 238 ng·h/mL; in [16], 1190 ng·h/mL. For the same compound, the Activity result in data set [13] is listed as “Toxic”; in data set [14], 98%; in data set [17] it was “Non-Toxic”; in [18], “Dose-dependent effect”; in data set [19], “Toxic”; in [20] it was more than 99%. Further, the Activity in [21] is more than 99%; in [5], 97%; in [23], 6 to 20 bpm; in [24], “Non-Toxic”; in data set [25], 27 bpm; in data set [26], 4 to 10 bpm. The Activity result in data set [30] is reported as “Toxic”; in data set [31], “Non-Toxic”; in data set [32] it was 92%; in data set [33] it was “Non-Toxic”. The fCmax in data set [2] amounted to 2030 nM; in [4] it was 4.06 µM; in data set [22], 18.8 µM; in data set [27], 6.54 µM; in data set [28], 390 nM. Also, the values for the microsomal CLint in data set [7] and in data set [12] were less than 1.9 µL/min/mg and 23.7 µL/min/mg, respectively. Further, in data set [29], the MTD at 336 h came out at 75 mg/kg/day.
